Laboratory results taken from ChEMBL document CHEMBL2176968, “Identification of less lipophilic riminophenazine derivatives for the treatment of drug-resistant tuberculosis” (J Med Chem, 2012).
≈ marks a conversion by molar mass, not a printed value.

Legend:
[1] = system: Vero; test: Cytotoxicity against african green monkey Vero cells after 48 hrs by MTT assay; type: cell-based; details: Chlorocebus sabaeus
Method in brief: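 Vero cells were exposed to compound. The IC50 was taken as the concentration inhibiting 50% of growth relative to an untreated control.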

[2] = system: Mus musculus; test: Acute toxicity in mouse assessed as survival at 500 mg/kg, po measured for 7 days; type: organism-based; set-up: dose 500 mg/kg, route oral; details: in vivo, 168 h
Method in brief: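 Mice given one oral dose of 500 mg/kg, then observed for 7 days. The number of surviving mice was recorded.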

[3] = Selectivity index, ratio of IC50 for african green monkey Vero cells to MIC for Mycobacterium tuberculosis H37Rv ATCC 27294; type: functional
[4] = system: Mycobacterium tuberculosis; test: Antimycobacterial activity against Mycobacterium tuberculosis H37Rv ATCC 27294 after 7 days by microplate Alamar blue assay; type: functional; details: H37Rv ATCC 27294, 168 h
Method in brief: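 Run in 96-well plates against M. tuberculosis H37Rv using the Alamar Blue read-out. The MIC was taken as the lowest concentration giving >90% growth inhibition.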

[5] = Acute toxicity in mouse; type: organism-based; details: in vivo
[6] = Half life in BALB/c mouse at 20 mg/kg, po; type: ADME, organism-based; set-up: dose 20 mg/kg, route oral; details: in vivo
[7] = AUC (0 to 24 hrs) in BALB/c mouse at 20 mg/kg, po; type: ADME, organism-based; set-up: time < 24 hr, dose 20 mg/kg, route oral; details: plasma
[8] = Octanol-water partition coefficient, log P of the compound; type: physicochemical
[9] = Cmax in BALB/c mouse at 20 mg/kg, po; type: ADME, organism-based; set-up: dose 20 mg/kg, route oral; details: in vivo

SMILES	IC50 [1]	Activity [2]	Selectivity Index [3]	MIC [4]	LD50 [5]	half-life [6]	AUC(0-t) at 24 h [7]	logP [8]	Cmax [9]
Cc1ncccc1Nc1cc2nc3ccccc3n(-c3ccc(F)cc3)c-2c/c1=N\C1CCOCC1	> 64 µg/mL	Toxic	2462	0.026 µg/mL (≈ 0.0542 µM)					
COC1CCC(/N=c2\cc3n(-c4ccc(F)cc4)c4ccccc4nc-3cc2Nc2cccnc2C)CC1 (centres undefined)	> 64 µg/mL	Toxic	3368	0.019 µg/mL (≈ 0.0374 µM)					
COc1ncccc1Nc1cc2nc3ccccc3n(-c3ccc(C(F)(F)F)cc3)c-2c/c1=N\C(C)C	> 64 µg/mL	Non-toxic	2207	0.029 µg/mL (≈ 0.0576 µM)					
COc1ncccc1Nc1cc2nc3ccccc3n(-c3ccc(C(F)(F)F)cc3)c-2c/c1=N\C1CCOCC1	> 64 µg/mL	Non-toxic	4000	0.016 µg/mL (≈ 0.0293 µM)					
COc1ncccc1Nc1cc2nc3ccccc3n(-c3ccc(C(F)(F)F)cc3)c-2c/c1=N\C1CCC(OC)CC1 (centres undefined)	> 64 µg/mL	Non-toxic	4000	0.016 µg/mL (≈ 0.0279 µM)					
Cc1ncccc1Nc1cc2nc3ccccc3n(-c3ccc(C(F)(F)F)cc3)c-2c/c1=N\C1CCOCC1	> 64 µg/mL	Toxic	5818	0.011 µg/mL (≈ 0.0208 µM)					
CC(C)/N=c1\cc2n(-c3ccc(Cl)cc3)c3ccccc3nc-2cc1Nc1cccnc1	8.2 µg/mL (≈ 18.6 µM)		273	0.03 µg/mL (≈ 0.0682 µM)	422 mg/kg				
CC(C)/N=c1\cc2n(-c3ccccc3)c3ccccc3nc-2cc1Nc1cccnc1	3.93 µg/mL (≈ 9.69 µM)		66	0.06 µg/mL (≈ 0.148 µM)					
Cc1ccc(-n2c3c/c(=N\C(C)C)c(Nc4cccnc4)cc-3nc3ccccc32)cc1	2.71 µg/mL (≈ 6.46 µM)		45	0.06 µg/mL (≈ 0.143 µM)					
CSc1ccc(-n2c3c/c(=N\C(C)C)c(Nc4cccnc4)cc-3nc3ccccc32)cc1	1.83 µg/mL (≈ 4.05 µM)		37	0.05 µg/mL (≈ 0.111 µM)					
CC(C)/N=c1\cc2n(-c3ccc(F)cc3)c3ccccc3nc-2cc1Nc1cccnc1	6.25 µg/mL (≈ 14.8 µM)		208	0.03 µg/mL (≈ 0.0708 µM)					
CC(C)/N=c1\cc2n(-c3ccc(C(F)(F)F)cc3)c3ccccc3nc-2cc1Nc1cccnc1	19.7 µg/mL (≈ 41.5 µM)		655	0.03 µg/mL (≈ 0.0634 µM)					
CC(C)/N=c1\cc2n(-c3ccc(OC(F)(F)F)cc3)c3ccccc3nc-2cc1Nc1cccnc1	4.93 µg/mL (≈ 10.1 µM)		164	0.03 µg/mL (≈ 0.0613 µM)					
CC(C)/N=c1\cc2n(-c3ccc(Br)cc3)c3ccccc3nc-2cc1Nc1cccnc1	2.3 µg/mL (≈ 4.75 µM)		115	0.02 µg/mL (≈ 0.0413 µM)					
Clc1ccc(-n2c3c/c(=N\C4CCOCC4)c(Nc4cccnc4)cc-3nc3ccccc32)cc1	2.5 µg/mL (≈ 5.19 µM)		83	0.03 µg/mL (≈ 0.0622 µM)					
COC1CCC(/N=c2\cc3n(-c4ccc(Cl)cc4)c4ccccc4nc-3cc2Nc2cccnc2)CC1 (centres undefined)	12 µg/mL (≈ 23.6 µM)		401	0.03 µg/mL (≈ 0.0588 µM)					
CN1CCC(/N=c2\cc3n(-c4ccc(Cl)cc4)c4ccccc4nc-3cc2Nc2cccnc2)CC1	5.58 µg/mL (≈ 11.3 µM)		45	0.125 µg/mL (≈ 0.253 µM)					
CC(C)CN1CCC(/N=c2\cc3n(-c4ccc(Cl)cc4)c4ccccc4nc-3cc2Nc2cccnc2)CC1	15.1 µg/mL (≈ 28 µM)		60	0.25 µg/mL (≈ 0.465 µM)					
Clc1ccc(-n2c3c/c(=N\CCN4CCOCC4)c(Nc4cccnc4)cc-3nc3ccccc32)cc1	4.02 µg/mL (≈ 7.87 µM)		16	0.25 µg/mL (≈ 0.489 µM)					
Fc1ccc(-n2c3c/c(=N\C4CCOCC4)c(Nc4cccnc4)cc-3nc3ccccc32)cc1	7.36 µg/mL (≈ 15.8 µM)		123	0.06 µg/mL (≈ 0.129 µM)					
COC1CCC(/N=c2\cc3n(-c4ccc(F)cc4)c4ccccc4nc-3cc2Nc2cccnc2)CC1 (centres undefined)	> 64 µg/mL		533	0.12 µg/mL (≈ 0.243 µM)					
CN1CCC(/N=c2\cc3n(-c4ccc(F)cc4)c4ccccc4nc-3cc2Nc2cccnc2)CC1	6.44 µg/mL (≈ 13.5 µM)		26	0.25 µg/mL (≈ 0.522 µM)					
CC(C)CN1CCC(/N=c2\cc3n(-c4ccc(F)cc4)c4ccccc4nc-3cc2Nc2cccnc2)CC1	30.3 µg/mL (≈ 58.1 µM)		242	0.125 µg/mL (≈ 0.24 µM)					
CC(C)/N=c1\cc2n(-c3ccc(Cl)cc3)c3ccccc3nc-2cc1Nc1ccc(Cl)cc1 [CLOFAZIMINE]	68.6 µg/mL (≈ 145 µM)		572	0.12 µg/mL (≈ 0.253 µM)	> 3000 mg/kg	29.7 h	6960 ng·h/mL	5.34	380 ng/mL
